Results on 36 compounds are retold here after ChEMBL document CHEMBL1154218, “Design and synthesis of dipeptidyl nitriles as potent, selective, and reversible inhibitors of cathepsin C” (Bioorg Med Chem Lett, 2009).

A short description of series [1]: Metabolic stability in rat whole blood assessed as compound remaining after 30 mins. Type of series: ADME, tissue-based. The note with it: read-out: Activity. The method, boiled down:
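Compound incubated in fresh rat whole blood for 30 min at 25 °C. Read-out is % of intact parent remaining, with amide hydrolysis products (P2 amino acid, P1 amino nitrile) monitored.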

Series [2] is described as follows: Clearance in iv dosed rat. Type of series: ADME, organism-based. The note with it: in vivo. An outline of the steps: (§1)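 Rats dosed intravenously. Plasma samples were analysed for parent and metabolites to give clearance (ml/min/kg) and half-life.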
Series [3] is filed under the species Rattus norvegicus. The series is described as follows: Metabolic stability in rat whole blood.
Series [4] deals with U-937. Put plainly: Cytotoxicity against human U937 cells at 30 uM up to 72 hrs. Type of series: functional, cell-based. An outline of the steps:
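Human U937 cells were exposed to compound at 30 µM for up to 72 h and assessed for cytotoxicity.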

A short description of series [5]: Half life in iv dosed rat. Type of series: ADME, organism-based. The conditions noted are these: in vivo. An outline of the steps:
as §1

For series [6], the target named is Dipeptidyl peptidase 1 (Homo sapiens, UniProt P53634). Put plainly: Inhibition of human recombinant cathepsin C. The method, boiled down: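 Enzyme: purified human recombinant cathepsin C. IC50 in nM given as mean with standard deviation of at least three experiments.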
Chain of Dipeptidyl peptidase 1 (P53634 25-134 limits assumed): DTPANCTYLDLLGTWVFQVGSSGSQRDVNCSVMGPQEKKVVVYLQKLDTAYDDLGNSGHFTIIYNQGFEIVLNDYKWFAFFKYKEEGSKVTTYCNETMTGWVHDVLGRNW
Chain of Dipeptidyl peptidase 1 (P53634 231-394 limits assumed): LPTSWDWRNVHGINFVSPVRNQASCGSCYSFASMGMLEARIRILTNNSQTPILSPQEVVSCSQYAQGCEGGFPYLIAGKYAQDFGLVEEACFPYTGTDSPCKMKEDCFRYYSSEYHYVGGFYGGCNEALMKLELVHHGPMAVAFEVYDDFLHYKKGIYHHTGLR
Chain of Dipeptidyl peptidase 1 (P53634 395-463 limits assumed): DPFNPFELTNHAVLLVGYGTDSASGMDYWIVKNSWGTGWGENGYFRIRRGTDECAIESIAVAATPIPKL

For the compound `N#C[C@@]1(NC(=O)[C@@H](N)Cc2cccs2)C[C@@H]1c1ccccc1`, in series [1], the remaining at 0.5 h was more than 98%. The clearance in series [2] worked out at 35 mL/min/kg. The Stability result in series [3] is listed as “Stable”. Also, in series [4], the Activity entry was “Not toxic”. Also, the half-life in series [5] is 84 min.

As for `N#C[C@H](Cc1ccc(-c2ccccc2)cc1)NC(=O)[C@@H]1C[C@H](F)CN1`, in series [6], the IC50 is 8.2 nM.

As to `N#C[C@]1(NC(=O)[C@@H]2C[C@H](F)CN2)C[C@H]1c1ccccc1`, the half-maximal inhibitory concentration (IC50) in series [6] worked out at 2190 nM.

Regarding `CSCC[C@H](N)C(=O)N[C@H](C#N)Cc1c[nH]c2ccccc12`, the IC50 in series [6] was found to be 200 nM.

Turning to `CSCC[C@H](N)C(=O)NCCc1c[nH]c2ccccc12`, the half-inhibitory concentration (IC50) in series [6] was determined as 11000 nM.

In the case of `N#C[C@H](Cc1ccccc1)NC(=O)[C@@H]1CCCN1`, the half-maximal inhibitory concentration (IC50) in series [6] was 4810 nM.

With `N#CC1(NC(=O)[C@@H](N)Cc2cccs2)CC1c1ccccc1` (mixture of isomers), in series [6], the 50% inhibitory concentration (IC50) worked out at 1230 nM.

As to `CC1(C)CC1(C#N)NC(=O)[C@@H](N)Cc1cccs1` (stereo partly drawn), the IC50 in series [6] is 63 nM.

Regarding `N#CCNC(=O)[C@@H](N)Cc1cccs1`, in series [1], the remaining at 0.5 h was 6%. Moreover, the IC50 in series [6] was 17 nM.

For `CC(C)[C@H](N)C(=O)N[C@H](C#N)Cc1c[nH]c2ccccc12`, the 50% inhibitory concentration (IC50) in series [6] was 330 nM.

As for `N#CC1(NC(=O)[C@@H]2C[C@H](F)CN2)CC1`, the half-inhibitory concentration (IC50) in series [6] worked out at 880 nM.

As for `N#C[C@H](Cc1ccc(-c2ccccc2)s1)NC(=O)[C@@H](N)Cc1cccs1`, the IC50 in series [6] was 0.3 nM. In series [2], the clearance is more than 100 mL/min/kg. Besides, in series [5], the half-life was less than 30 min.

Turning to `N#C[C@H](CCc1ccccc1)NC(=O)[C@@H](N)Cc1cccs1`, the IC50 in series [6] is 11 nM.

With `CS[C@@H]1CN[C@H](C(=O)NC2(C#N)CC2)C1`, in series [6], the half-inhibitory concentration (IC50) was 336 nM.

As to `N#CC1(NC(=O)[C@@H](N)Cc2cccs2)CC1`, the remaining at 0.5 h in series [1] is 92%. Moreover, the 50% inhibitory concentration (IC50) in series [6] stood at 12 nM. The same compound had a clearance in series [2] of 113 mL/min/kg. In addition, the half-life in series [5] was 30 min.

Turning to `C[C@@H]1CN[C@H](C(=O)N[C@H](C#N)Cc2ccccc2)C1`, in series [6], the IC50 is 2500 nM.

Consider `CCS[C@@H]1CN[C@H](C(=O)N[C@H](C#N)Cc2ccccc2)C1`, for which, in series [6], the 50% inhibitory concentration (IC50) came to 271 nM.

As to `N#C[C@H](Cc1nc2ccccc2s1)NC(=O)[C@@H](N)Cc1cccs1`, the concentration for half-maximal inhibition (IC50) in series [6] is 0.7 nM. Besides, the clearance in series [2] was more than 100 mL/min/kg. This compound yielded a half-life in series [5] of less than 30 min.

For the compound `N#C[C@@H](NC(=O)[C@@H](N)Cc1cccs1)C(c1ccccc1)c1ccccc1`, the IC50 in series [6] came to 3.8 nM. This compound gave a clearance in series [2] of more than 100 mL/min/kg. Besides, the half-life in series [5] is less than 30 min.

Consider `CCSCC[C@H](N)C(=O)N[C@H](C#N)Cc1c[nH]c2ccccc12`, for which the IC50 in series [6] is 1580 nM.

`N#C[C@H](Cc1ccccc1)NC(=O)[C@@H]1C[C@H](F)CN1`: the half-maximal inhibitory concentration (IC50) in series [6] turned out to be 133 nM.

As for `N#C[C@H](Cc1ccccc1)NC(=O)[C@@H](N)Cc1cccs1`, in series [1], the remaining at 0.5 h is 0%. The IC50 in series [6] is 0.9 nM. For the same compound, in series [2], the clearance was more than 100 mL/min/kg. For the same compound, in series [5], the half-life was less than 30 min.

In the case of `N#C[C@H](CC1CCCCC1)NC(=O)[C@@H](N)Cc1cccs1`, in series [6], the IC50 stood at 5.1 nM.

Consider `CO[C@@H]1CN[C@H](C(=O)N[C@H](C#N)Cc2ccccc2)C1`, for which the half-inhibitory concentration (IC50) in series [6] turned out to be 1080 nM.

Turning to `N#C[C@]1(NC(=O)[C@@H](N)Cc2cccs2)C[C@H]1c1ccccc1`, the IC50 in series [6] worked out at 17 nM.

`CC(C)(C#N)NC(=O)[C@@H](N)Cc1cccs1`: in series [6], the IC50 was 1420 nM.

Consider `N#C[C@H](Cc1ccc(F)cc1)NC(=O)[C@@H]1CCCN1`, for which the half-inhibitory concentration (IC50) in series [6] is more than 10000 nM.

On to `CC(C)(C)[C@@H](C#N)NC(=O)[C@@H](N)Cc1cccs1`, for which, in series [1], the remaining at 0.5 h came to 83%. In series [6], the IC50 is more than 3000 nM.

Take `N#C[C@H](Cc1ccccc1)NC(=O)[C@@H]1C[C@H](Cl)CN1`: in series [6], the concentration for half-maximal inhibition (IC50) worked out at 495 nM.

As for `CS[C@@H]1CN[C@H](C(=O)N[C@H](C#N)Cc2ccccc2)C1`, the half-inhibitory concentration (IC50) in series [6] amounted to 29 nM.

Consider `CS[C@@H]1CN[C@H](C(=O)N[C@H](C#N)Cc2ccc(-c3ccccc3)cc2)C1`, for which the 50% inhibitory concentration (IC50) in series [6] came out at 1.7 nM.

On to `N#C[C@H](Cc1ccc2ccccc2c1)NC(=O)[C@@H](N)Cc1cccs1`, for which the IC50 in series [6] was found to be 1 nM. In series [2], this compound yielded a clearance of more than 100 mL/min/kg. The same compound displayed a half-life in series [5] of less than 30 min.

On to `CC(C)[C@@H](C#N)NC(=O)[C@@H](N)Cc1cccs1`, for which the remaining at 0.5 h in series [1] came to 11%. Moreover, the IC50 in series [6] was found to be 215 nM.

Turning to `N#CC1(NC(=O)[C@@H](N)Cc2cccs2)CCC1`, the IC50 in series [6] came out at 1830 nM.

For `CCSC[C@H](N)C(=O)N[C@H](C#N)Cc1c[nH]c2ccccc12`, the half-maximal inhibitory concentration (IC50) in series [6] stood at 630 nM.

`N#C[C@H](Cc1c[nH]c2ccccc12)NC(=O)[C@@H](N)Cc1cccs1`: the remaining at 0.5 h in series [1] stood at 0%. The half-inhibitory concentration (IC50) in series [6] was found to be 5.8 nM.

A word on the clearance: it is the volume of plasma or blood freed of the substance per unit of time. A higher clearance goes with efficient removal. By half-life is commonly meant how long it takes for the measured level to halve. The IC50 is the concentration at which inhibition is half-maximal.
